Reference: ChEMBL document CHEMBL1143837, “In vitro activities of various antimicrobials alone and in combination with tigecycline against carbapenem-intermediate or -resistant Acinetobacter baumannii” (2007)
Values after ≈ are worked out from the molar mass of the structure shown. Active and inactive are the calls of the source. The rule behind the calls is not given here.

What was measured:
[1] = tested on: Acinetobacter baumannii; test: Antimicrobial activity against carbapenem-intermediate or resistant Acinetobacter baumannii assessed as percent susceptible isolates; type: functional
[2] = tested on: Acinetobacter baumannii; test: Antimicrobial activity against carbapenem-intermediate or resistant Acinetobacter baumannii isolates by agar dilution method; type: functional
In short: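 Clinical isolates with imipenem or meropenem MIC ≥8 mg/liter were tested by agar dilution on Mueller-Hinton agar supplemented with 25 mg/liter calcium and 12.5 mg/liter magnesium. Inoculum was ~10⁴ CFU per spot from a 0.5 McFarland BHI suspension. Plates were incubated at 35°C for 18–24 h. Growth beyond a single colony or a slight haze counted as growth.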

[3] = tested on: Acinetobacter baumannii; test: Bactericidal activity against carbapenem-resistant Acinetobacter baumannii AA557 by time kill curve analysis; type: functional, organism-based
In short: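 Time-kill on AA557: mid-log (4 h) inoculum at ~5 × 10⁵ CFU/ml in 10 ml fresh CAMHB with tigecycline at 0.5×, 1×, 2× or 4× MIC, or at the calculated average free steady-state serum level, plus growth control. Sampled at 0, 2, 4, 8, 24 and 48 h and plated in duplicate on sheep-blood TSA (35°C, 18–24 h). Detection limit 40 CFU/ml. Experiments run in duplicate.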

[4] = tested on: Acinetobacter baumannii; test: Antimicrobial activity against carbapenem-intermediate or resistant Acinetobacter baumannii isolates by broth microdilution method; type: functional
In short: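 Tigecycline MIC by broth microdilution in freshly prepared CAMHB (25 mg/liter calcium, 12.5 mg/liter magnesium). Approximately 5 × 10⁵ CFU/ml was added to serial drug dilutions and incubated in ambient air at 35°C for 18–24 h. Isolates had imipenem or meropenem MIC ≥8 mg/liter.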

[5] = tested on: Acinetobacter baumannii; test: Bactericidal activity against carbapenem-resistant Acinetobacter baumannii AA557 assessed as reduction in colony count at 2 mg/liter after 24 hrs by time kill curve analysis; type: functional, organism-based

Molecule	Activity [1]	MIC50 [2] [µg/mL]	MIC90 [2] [µg/mL]	Activity [3]	MIC50 [4] [µg/mL]	MIC90 [4] [µg/mL]	log10CFU/ml [5]
NCC[C@H](O)C(=O)N[C@@H]1C[C@H](N)[C@@H](O[C@H]2O[C@H](CN)[C@@H](O)[C@H](O)[C@H]2O)[C@H](O)[C@H]1O[C@H]1O[C@H](CO)[C@@H](O)[C@H](N)[C@H]1O [AMIKACIN]	38%	32 (≈ 54.6 µM)	> 32	–	–	–	–
O=C(O)c1cn(C2CC2)c2cc(N3CCNCC3)c(F)cc2c1=O [CIPROFLOXACIN]	0%	–	–	–	–	–	–
C[C@H]1c2cccc(O)c2C(=O)C2=C(O)[C@]3(O)C(=O)C(C(N)=O)=C(O)[C@@H](N(C)C)[C@@H]3[C@@H](O)[C@@H]21.O [DOXYCYCLINE]	56%	2	> 32	–	–	–	–
C[C@@H](O)[C@H]1C(=O)N2C(C(=O)O)=C(SCCNC=N)C[C@H]12 [IMIPENEM ANHYDROUS]	20%	4 (≈ 13.4 µM)	64 (≈ 214 µM)	–	–	–	–
C[C@@H](O)[C@H]1C(=O)N2C(C(=O)O)=C(S[C@@H]3CN[C@H](C(=O)N(C)C)C3)[C@H](C)[C@H]12 [MEROPENEM]	4%	16 (≈ 41.7 µM)	> 128	–	–	–	–
CN(C)c1ccc(O)c2c1C[C@H]1C[C@H]3[C@H](N(C)C)C(O)=C(C(N)=O)C(=O)[C@@]3(O)C(O)=C1C2=O [MINOCYCLINE]	83%	0.5 (≈ 1.09 µM)	8 (≈ 17.5 µM)	–	–	–	–
CO[C@H]1/C=C/O[C@@]2(C)Oc3c(C)c(O)c4c(O)c(c(/C=N/N5CCN(C)CC5)c(O)c4c3C2=O)NC(=O)/C(C)=C\C=C\[C@H](C)[C@H](O)[C@@H](C)[C@@H](O)[C@@H](C)[C@H](OC(C)=O)[C@@H]1C [RIFAMPIN]	inactive	4 (≈ 4.86 µM)	8 (≈ 9.72 µM)	–	–	–	–
CN(C)c1cc(NC(=O)CNC(C)(C)C)c(O)c2c1C[C@H]1C[C@H]3[C@H](N(C)C)C(O)=C(C(N)=O)C(=O)[C@@]3(O)C(O)=C1C2=O [TIGECYCLINE]	95%	–	–	Active	1 (≈ 1.71 µM)	2 (≈ 3.41 µM)	–
POLYMYXIN B	100%	1	1	–	–	–	1.6
